# Measurements published in ChEMBL document CHEMBL1641550, “Efficient synthesis and biological evaluation of epiceanothic acid and related compounds” (Bioorg Med Chem Lett, 2011).
# Structures can show the parent of a compound that is named as a salt.
# Key:
# [1] = biological target: T1, Glycogen phosphorylase, muscle form (Oryctolagus cuniculus, UniProt P00489); assay: Inhibition of rabbit muscle glycogen phosphorylase a
# T1 sequence (P00489 whole entry): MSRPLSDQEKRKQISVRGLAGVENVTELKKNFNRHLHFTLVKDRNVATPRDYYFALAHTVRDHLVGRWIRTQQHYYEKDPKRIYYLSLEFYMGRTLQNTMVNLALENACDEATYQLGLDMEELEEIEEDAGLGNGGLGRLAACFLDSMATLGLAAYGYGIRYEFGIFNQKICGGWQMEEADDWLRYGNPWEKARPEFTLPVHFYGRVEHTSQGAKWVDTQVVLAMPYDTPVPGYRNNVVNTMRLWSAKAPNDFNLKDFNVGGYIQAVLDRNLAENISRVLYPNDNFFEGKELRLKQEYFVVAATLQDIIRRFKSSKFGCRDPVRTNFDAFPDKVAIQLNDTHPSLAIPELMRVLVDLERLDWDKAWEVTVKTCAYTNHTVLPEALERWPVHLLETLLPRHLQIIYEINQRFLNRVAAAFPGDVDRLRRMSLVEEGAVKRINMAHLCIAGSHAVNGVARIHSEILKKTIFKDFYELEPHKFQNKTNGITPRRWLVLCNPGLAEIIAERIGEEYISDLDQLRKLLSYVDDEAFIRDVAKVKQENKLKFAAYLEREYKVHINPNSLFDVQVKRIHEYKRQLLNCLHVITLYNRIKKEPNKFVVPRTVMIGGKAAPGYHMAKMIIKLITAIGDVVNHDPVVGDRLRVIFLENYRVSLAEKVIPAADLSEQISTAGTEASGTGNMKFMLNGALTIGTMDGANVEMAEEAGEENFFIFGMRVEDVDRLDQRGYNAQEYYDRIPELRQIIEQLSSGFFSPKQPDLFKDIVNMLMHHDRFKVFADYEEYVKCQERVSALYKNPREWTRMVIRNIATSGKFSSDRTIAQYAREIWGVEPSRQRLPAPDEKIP
# [2] = system: PC-3; assay: Cytotoxicity against human PC3 cells after 48 hrs by MTT assay; assay type: functional, cell-based
# Outline: (§1)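 Cells seeded and allowed to adhere at 37 °C in a CO2 incubator, then exposed for 48 h to 0.0001, 0.0005, 0.001, 0.005, 0.01, 0.05 or 0.1 mmol·L−1 compound. MTT (5%) added for a further 4 h, absorbance read at 570 nm.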
# [3] = system: A549; assay: Cytotoxicity against human A549 cells after 48 hrs by MTT assay; assay type: functional, cell-based; conditions: A549, 48 h; outline: as §1
# [4] = system: MCF7; assay: Cytotoxicity against human MCF7 cells after 48 hrs by MTT assay; assay type: functional, cell-based; conditions: MCF7, 48 h; outline: as §1
# [5] = system: HeLa; assay: Cytotoxicity against human HeLa cells after 48 hrs by MTT assay; assay type: functional, cell-based; outline: as §1
# [6] = system: BGC-823; assay: Cytotoxicity against human BGC823 cells after 48 hrs by MTT assay; assay type: functional, cell-based; outline: as §1
# [7] = system: Human immunodeficiency virus 1; assay: Antiviral activity against Human immunodeficiency virus 1 NL4-3 infected in MT4 lymphocytes assessed as p24 antigen level by ELISA; assay type: functional, organism-based
# Outline: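 HIV-1 NL4-3 variants at MOI 0.01 infect MT-4 cells in a replication screening assay run in 96-well format.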
# [8] = system: MT4; assay: Cytotoxicity against human MT4 lymphocytes after 48 hrs by MTT assay; assay type: cell-based
# [9] = Therapeutic index, ratio of IC50 for human lymphocytes to EC50 for Human immunodeficiency virus 1 NL4-3; conditions: read-out: TI
# [10] = Homo sapiens, PC-3, 48 h, read-out: IC50
# [11] = Homo sapiens, HeLa, 48 h, read-out: IC50
# [12] = Homo sapiens, BGC-823, 48 h, read-out: IC50
# [13] = Human immunodeficiency virus 1, NL4-3, read-out: EC50
# [14] = Homo sapiens, MT4, 48 h, read-out: IC50
smiles,measurement,setting,value
C=C(C)[C@@H]1CC[C@]2(COC(c3ccccc3)(c3ccccc3)c3ccccc3)CC[C@]3(C)[C@H](CC[C@@H]4[C@@](C)(CC(=O)O)[C@H](C(C)(C)C(=O)O)CC[C@]43C)[C@@H]12,IC50,[1]; read-out: IC50,0.21 µM
same,IC50,[2]; [10],6.75 µM
same,IC50,[3],136 µM
same,IC50,[4],560 µM
same,IC50,[5]; hela,Not Active
same,IC50,[6]; bgc-823,Not Active
C=C(C)[C@@H]1CC[C@]2(COC(c3ccccc3)(c3ccccc3)c3ccccc3)CC[C@]3(C)[C@H](CC[C@@H]4[C@@](C)(CC(=O)OC)[C@H](C(C)(C)C(=O)OC)CC[C@]43C)[C@@H]12,IC50,[1]; read-out: IC50,2.87 µM
same,IC50,[2]; [10],5.32 µM
same,IC50,[3],996 µM
same,IC50,[4],374 µM
same,IC50,[5]; [11],17.1 µM
same,IC50,[6]; [12],9.54 µM
C=C(C)[C@@H]1CC[C@]2(COC(c3ccccc3)(c3ccccc3)c3ccccc3)CC[C@]3(C)[C@H](CC[C@@H]4[C@@]5(C)[C@H](C(=O)OC)[C@H](O)C(C)(C)[C@@H]5CC[C@]43C)[C@@H]12,IC50,[1]; read-out: IC50,20.1 µM
same,IC50,[2]; pc-3,Not Active
same,IC50,[3],770 µM
same,IC50,[4],398 µM
same,IC50,[5]; hela,Not Active
C=C(C)[C@@H]1CC[C@]2(COC(c3ccccc3)(c3ccccc3)c3ccccc3)CC[C@]3(C)[C@H](CC[C@@H]4[C@@]5(C)[C@H](C(=O)OC)[C@H](OC(C)=O)C(C)(C)[C@@H]5CC[C@]43C)[C@@H]12,EC50,[7],Not Active
same,IC50,[8]; mt4,Not Active
same,IC50,[1]; read-out: IC50,15.2 µM
same,IC50,[2]; pc-3,Not Active
same,IC50,[3],892 µM
same,IC50,[4],565 µM
same,IC50,[5]; hela,Not Active
same,IC50,[6]; bgc-823,Not Active
C=C(C)[C@@H]1CC[C@]2(CO)CC[C@]3(C)[C@H](CC[C@@H]4[C@@]5(C)[C@H](C(=O)OC)[C@H](OC(C)=O)C(C)(C)[C@@H]5CC[C@]43C)[C@@H]12,EC50,[7],Not Active
same,IC50,[8]; mt4,Not Active
same,IC50,[1],Not Active
same,IC50,[2]; [10],66.3 µM
same,IC50,[3],62.9 µM
same,IC50,[4],604 µM
same,IC50,[6]; [12],25.9 µM
C=C(C)[C@@H]1CC[C@]2(C=O)CC[C@]3(C)[C@H](CC[C@@H]4[C@@]5(C)[C@H](C(=O)OC)[C@H](OC(C)=O)C(C)(C)[C@@H]5CC[C@]43C)[C@@H]12,EC50,[7],Not Active
same,IC50,[8]; mt4,Not Active
same,IC50,[1]; read-out: IC50,53.8 µM
same,IC50,[2]; [10],8.51 µM
same,IC50,[3],194 µM
same,IC50,[4],32.5 µM
same,IC50,[5]; [11],105 µM
same,IC50,[6]; [12],12.7 µM
C=C(C)[C@@H]1CC[C@]2(C(=O)O)CC[C@]3(C)[C@H](CC[C@@H]4[C@@]5(C)[C@H](C(=O)OC)[C@H](OC(C)=O)C(C)(C)[C@@H]5CC[C@]43C)[C@@H]12,EC50,[7],Not Active
same,IC50,[8]; mt4,Not Active
same,IC50,[1]; read-out: IC50,46.4 µM
same,IC50,[2]; [10],10.8 µM
same,IC50,[3],0.89 µM
same,IC50,[4],0.33 µM
same,IC50,[5]; [11],56.7 µM
same,IC50,[6]; [12],7.64 µM
C=C(C)[C@@H]1CC[C@]2(CO)CC[C@]3(C)[C@H](CC[C@@H]4[C@@]5(C)CC[C@H](O)C(C)(C)[C@@H]5CC[C@]43C)[C@@H]12 [BETULIN],EC50,[7],Not Active
same,IC50,[8]; mt4,Not Active
same,IC50,[1]; read-out: IC50,41.5 µM
C=C(C)[C@@H]1CC[C@]2(C(=O)O)CC[C@]3(C)[C@H](CC[C@@H]4[C@@]5(C)CC[C@H](OC(=O)CC(C)(C)C(=O)O)C(C)(C)[C@@H]5CC[C@]43C)[C@@H]12 [BEVIRIMAT],EC50,[7]; [13],0.082 µM
same,IC50,[8]; [14],15.2 µM
same,selectivity ratio,[9],185
COc1cccc2c1C(=O)c1c(O)c3c(c(O)c1C2=O)C[C@@](O)(C(=O)CO)C[C@@H]3O[C@H]1C[C@H](N)[C@H](O)[C@H](C)O1 [DOXORUBICIN HYDROCHLORIDE],IC50,[2]; [10],0.68 µM
same,IC50,[3],0.54 µM
same,IC50,[4],1.65 µM
C=C(C)[C@@H]1CC[C@]2(C(=O)O)CC[C@]3(C)[C@H](CC[C@@H]4[C@@]5(C)[C@H](C(=O)O)[C@H](O)C(C)(C)[C@@H]5CC[C@]43C)[C@@H]12 [EPICEANOTHIC ACID],EC50,[7]; [13],15.6 µM
same,IC50,[8]; [14],38.9 µM
same,selectivity ratio,[9],2.49
same,IC50,[1]; read-out: IC50,194 µM
same,IC50,[2]; [10],19.7 µM
same,IC50,[3],16.8 µM
same,IC50,[4],87.2 µM
same,IC50,[6]; [12],2.41 µM
